The values below come from ChEMBL document CHEMBL1134233, “Synthesis of phenylglycine derivatives as potent and selective antagonists of group III metabotropic glutamate receptors” (2001).

Molecules are shown by their SMILES.

Assay [1] can be described thus: Antagonist activity at Group III Metabotropic glutamate receptor in rat spinal cord in the presence of (S)AP4 at 100 uM as agonist challenge. The assay is classed as functional. In short, it runs like this:
(§1)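 Neonatal rat spinal cord, one-point assay run in triplicate. A single antagonist concentration was tested against a single agonist-evoked response, expressed as percent antagonism. The agonist was (2R,4R)-APDC for group II and (S)-AP4 for group III.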

Assay [2] can be described thus: Antagonist activity at Group II Metabotropic glutamate receptor in rat spinal cord in the presence of (2R,4R)APDC at 1 uM as agonist challenge. The assay is classed as functional. The method in brief: as §1
Assay [3] in a line: Antagonist activity at Group II Metabotropic glutamate receptor in rat spinal cord. It is filed as functional. The method in brief: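 Neonatal rat spinal cord preparation. Concentration–response curves to (1S,3S)-ACPD or (2R,4R)-APDC were built with and without antagonist to give an apparent K_D. For weak antagonists, a single antagonist concentration was tested against a single agonist-induced response in triplicate and reported as % antagonism.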

Assay [4] can be described thus: Antagonist activity at Group I Metabotropic glutamate receptor in rat spinal cord in the presence of (1S,3R)APCD at 1 mM as agonist challenge.
The nature of assay [5]: Antagonist activity at Group III Metabotropic glutamate receptor in rat spinal cord. It is filed as functional. The method in brief:
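Neonatal rat spinal cord preparation. Concentration–response curves to the group III agonist (S)-AP4 were constructed with and without the antagonist, and an apparent KD was derived from the curve shift.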

Assay [6] can be described thus: Antagonist activity at Group I Metabotropic glutamate receptor in rat spinal cord; Not effective at 1 mM. The assay is classed as functional.
The nature of assay [7]: Antagonist activity at Group I Metabotropic glutamate receptor in rat spinal cord. The assay is classed as functional.
Assay [8] can be described thus: Antagonist activity at Group III Metabotropic glutamate receptor in rat spinal cord; Not effective at 50 uM. The assay is classed as functional.
A short description of assay [9]: Antagonist activity at Group III Metabotropic glutamate receptor in rat spinal cord; Not effective at 1 mM. The assay is classed as functional.

For `COc1cc(C(C)(N)C(=O)O)ccc1P(=O)(O)O` (centres undefined), the values for the KDs in assay [1] and in [2] were 4.8 µM and 51 µM, respectively. The Inhibition is the share of the control response that was lost under treatment. As to `NC(C(=O)O)(c1ccc(P(=O)(O)O)cc1)C1CC1` (centres undefined), the results for the KDs in assay [3] and in [5] were 53 µM and 1.7 µM, respectively. For the same compound, the Inhibition in assay [4] amounted to 70%.

In the case of `CC(N)(C(=O)O)c1ccc(P(=O)(O)O)c(Cl)c1` (centres undefined), the figures for the KDs result in assay [6], in assay [3] and in assay [5] were “No effect”, 726 µM and 6.8 µM, respectively. For the compound `Cc1cc(C(C)(N)C(=O)O)ccc1P(=O)(O)O` (centres undefined), in [5], the KDs came to 5.5 µM. On the same count and under the same terms, the result for `Cc1cc(P(=O)(O)O)ccc1C(C)(N)C(=O)O` (centres undefined) reads 180 µM. `CC(N)(C(=O)O)c1ccc(P(=O)(O)O)cc1` (centres undefined): the KDs result in [6] is “No effect”; in assay [3], 113 µM; in assay [5], 9.2 µM. With `CC(N)(C(=O)O)c1ccc(C(=O)O)cc1` (centres undefined), the figures for the KDs in assay [7], in assay [3] and in [5] were 144 µM, 479 µM and 227 µM, respectively. As to `COc1cc(C(N)(C(=O)O)C2CC2)ccc1P(=O)(O)O` (centres undefined), the KDs result in assay [8] is “No effect”. Take `CCOP(=O)(O)c1ccc(C(C)(N)C(=O)O)cc1OC` (centres undefined): the KDs in assay [1] was determined as 13 µM.

Take `CC(N)(C(=O)O)c1cccc(CP(=O)(O)O)c1` (centres undefined): the KDs entry in [9] is “No effect”.
